ARFGAP1 inh: rat ARFGAP1 inhibition; hit rate 0.26% among 360,000; Arfgap1-stimulated ARF1 GTP hydrolysis, GDP FP detection; inhibition, % at 16.5 µM; AID 651572;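 active = inhibition above a per-plate limit, mean inhibition of low control wells plus 3 SD, cut at about 25% in these data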;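 also: 0% = DMSO wells with enzyme and 100% = wells lacking Arfgap1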
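System: truncated rat Arfgap1 GAP domain / Medium: HEPES-based buffer, pH 7.5 / Also added: N-terminally truncated human ARF1-GTP substrate / Incubation: enzyme reaction 120 min at 25 °C after 20 min preincubation / Measured by: FP of antibody-bound GDP Alexa 633 tracer, ex 620/em 688 nm / Replicates: singlicate, each compound tested once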
LEDGF integ inh: blocks HIV-1 LEDGF/p75-dependent DNA integration; AID 743269; TR-FRET IN-LEDGF/p75 DNA integration, Eu/Cy5; hit rate 0.64% among 370,000; inhibition, % at 3.7 µM;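 active = inhibition above the screen-wide mean plus 3 SD, cut at about 13% in these data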;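 also: signal is the Cy5 over europium emission ratio at 671 and 618 nm; 0% = plate median of compound wells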
ASAP1 GAP inh: ASAP1 ArfGAP inhibition. Q9ULH1. ASAP1-stimulated ARF1 GTP hydrolysis, GDP FP detection. inhibition, % at 16.5 µM. hit rate 0.19% among 360,000. AID 624377; in the data active = inhibition above about 25%;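 also: 0% = vehicle with enzyme and substrate and 100% = no enzyme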
Target sequence (Q9ULH1 325-724 limits assumed): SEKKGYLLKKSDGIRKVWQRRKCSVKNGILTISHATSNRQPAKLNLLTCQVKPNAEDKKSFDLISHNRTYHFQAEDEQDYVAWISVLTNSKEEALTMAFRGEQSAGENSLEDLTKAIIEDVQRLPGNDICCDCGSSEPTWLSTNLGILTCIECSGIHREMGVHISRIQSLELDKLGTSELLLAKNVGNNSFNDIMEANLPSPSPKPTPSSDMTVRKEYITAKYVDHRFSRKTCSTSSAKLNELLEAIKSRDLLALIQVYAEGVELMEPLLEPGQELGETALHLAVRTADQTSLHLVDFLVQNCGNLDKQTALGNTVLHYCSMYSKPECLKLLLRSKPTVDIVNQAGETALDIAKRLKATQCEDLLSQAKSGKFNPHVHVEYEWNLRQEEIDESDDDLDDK
UHRF1 binding: UHRF1 methyl-DNA binding inhibition. Q96T88. UHRF1 binding to methylated oligo, TR-FRET. inhibition, % at 4.4 µM. hit rate 0.75% among 370,000. AID 687016; in the data active = inhibition above about 21%;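 also: UHRF1 SRA domain binding a hemimethylated CpG hairpin DNA probe; 0% = median of test compound wells and 100% = reference inhibitor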
MBD2 inh: blocks human MBD2 binding to methylated DNA. Q9UBB5. TR-FRET, MBD2 binding to methylated oligonucleotide. inhibition, % at 4.4 µM. hit rate 0.31% among 370,000. AID 686964; in the data active = inhibition above about 13%
TCR-CD3 inh: inhibitors of human TCR-CD3 interaction; TAMRA-labeled TCR probe fluorescence, biochemical; inhibition, % at 9.4 µM; hit rate 0.37% among 360,000; in the data active = inhibition above about 19%;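 also: recombinant mutant TCR 2C K166C tagged with TAMRA read by polarization; 0% = receptor in buffer alone and 100% = receptor with positive control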
* marks the source's active call; other numbers are inactive results. Hits are enriched below; roughly 2% of the tested compounds scored in any of these assays.

How did COc1ccc(CCNC(=O)CN(c2cccc([N+](=O)[O-])c2)S(C)(=O)=O)cc1 do in these assays?
ARFGAP1 inh: 0; LEDGF integ inh: 1; ASAP1 GAP inh: -2; UHRF1 binding: 38*; MBD2 inh: -2; TCR-CD3 inh: -4

Results for O=C(CCS(=O)(=O)c1ccccc1)Nc1nc(-c2ccccn2)cs1 ?
ARFGAP1 inh: -3; LEDGF integ inh: 0; ASAP1 GAP inh: 3; UHRF1 binding: -3; MBD2 inh: 0; TCR-CD3 inh: 2

Results for Cc1cc(Oc2ccc(-c3nnc(-c4ccccc4)o3)cc2[N+](=O)[O-])ccc1Cl ?
ARFGAP1 inh: -4; LEDGF integ inh: 5; ASAP1 GAP inh: -1; UHRF1 binding: -1; MBD2 inh: -5; TCR-CD3 inh: 1

Results for CN1CCN(S(=O)(=O)c2cc(C(F)(F)F)ccc2Cl)CC1 ?
ARFGAP1 inh: 7; LEDGF integ inh: -2; ASAP1 GAP inh: 9; UHRF1 binding: 31*; MBD2 inh: 1; TCR-CD3 inh: -2

How did CCO/C=C/C(=O)N(C)CCC#N do in these assays?
ARFGAP1 inh: -8; LEDGF integ inh: -2; ASAP1 GAP inh: -1; UHRF1 binding: 100*; MBD2 inh: -2; TCR-CD3 inh: -8

Results for C[C@H](O)[C@@H]1CN2CCc3c([nH]c4ccccc34)[C@@H]2C[C@@H]1N(C)C(=O)OCc1ccccc1 ?
ARFGAP1 inh: -1; LEDGF integ inh: 1; ASAP1 GAP inh: 3; UHRF1 binding: 1; MBD2 inh: -9; TCR-CD3 inh: 0

How did CSc1ccccc1NC(=O)Cc1ccccc1 do in these assays?
ARFGAP1 inh: 10; LEDGF integ inh: 4; ASAP1 GAP inh: 8; UHRF1 binding: 23*; MBD2 inh: 12; TCR-CD3 inh: -4

What do the screens show for `CN(CCO)c1ccc2c(c1)Oc1ccccc1CN(Cc1cn(Cc3cccc(C(F)(F)F)c3)nn1)S2(=O)=O`?
LEDGF integ inh: 4; UHRF1 binding: 2; MBD2 inh: -3

Results for CCOc1ccc2c(c1)C(NC(C)=O)C(=O)N2CCN1CCOCC1 (configuration not stated) ?
ARFGAP1 inh: -16; LEDGF integ inh: 7; ASAP1 GAP inh: -2; UHRF1 binding: 1; MBD2 inh: -7; TCR-CD3 inh: 6

How did FC(F)(F)c1ccc(CSc2nccn2-c2ccccc2)cc1 do in these assays?
ARFGAP1 inh: -3; LEDGF integ inh: -1; ASAP1 GAP inh: 7; UHRF1 binding: 80*; MBD2 inh: -5; TCR-CD3 inh: 9

What do the screens show for `O=C(Nc1ccc(C(O)c2ccccc2)cc1)[C@@H]1O[C@H](CO)[C@@H](O)[C@H]1O` (some centres not stated)?
ARFGAP1 inh: 10; LEDGF integ inh: -6; ASAP1 GAP inh: 4; UHRF1 binding: 5; MBD2 inh: 1; TCR-CD3 inh: -2

What do the screens show for `Cc1cc(NC(=O)CCC(=O)N(CC(=O)NCC2CCCO2)c2cccc(F)c2)no1` (configuration not stated)?
ARFGAP1 inh: 0; LEDGF integ inh: 41*; ASAP1 GAP inh: -4; UHRF1 binding: 0; MBD2 inh: -6; TCR-CD3 inh: -5

What do the screens show for `C[C@@H]1CN([C@H](C)CO)S(=O)(=O)c2ccc(C#CC3CCCC3)cc2O[C@H]1CN(C)C(=O)Cc1ccccc1`?
ARFGAP1 inh: 9; LEDGF integ inh: 3; ASAP1 GAP inh: 17; UHRF1 binding: 22*; MBD2 inh: 10; TCR-CD3 inh: 0

How did CC1C(c2ccccc2)C(C#N)(C#N)C2(C#N)C(=O)NC1(N)C2C (configuration not stated) do in these assays?
ARFGAP1 inh: 6; LEDGF integ inh: -2; ASAP1 GAP inh: 13; UHRF1 binding: 23*; MBD2 inh: 6; TCR-CD3 inh: -1

How did O=C(/C=C/c1ccccc1)Oc1ccc(C(=S)N2CCOCC2)cc1 do in these assays?
ARFGAP1 inh: 10; LEDGF integ inh: 2; ASAP1 GAP inh: 5; UHRF1 binding: 28*; MBD2 inh: 12; TCR-CD3 inh: 10

What do the screens show for `O=C(COC(=O)c1ccccc1Nc1ccccc1)NCc1ccco1`?
ARFGAP1 inh: 5; LEDGF integ inh: -3; ASAP1 GAP inh: 5; UHRF1 binding: 21*; MBD2 inh: -1; TCR-CD3 inh: -5

Screening results as filed in PubChem.
